ChEMBL document CHEMBL1147762, “A new chemical tool for exploring the physiological function of the PDE2 isozyme” (Bioorg Med Chem Lett, 2006)

Key:
[1] = biological target: Histamine H2 receptor (Homo sapiens) (UniProt P25021); test: Percentage binding to histamine H2 at 10 uM
[2] = biological target: Muscarinic acetylcholine receptor M4 (Homo sapiens) (UniProt P08173); test: Percentage binding to muscarinic M4 at 10 uM
[3] = biological target: Vasopressin V2 receptor (Homo sapiens) (UniProt P30518); test: Percentage binding to vasopressin V2 at 10 uM
[4] = biological target: 3',5'-cyclic-AMP phosphodiesterase 4B (Homo sapiens, UniProt Q07343); test: Inhibitory activity against PDE4B by scintillation proximity assay
How it was run: (§1)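 Phosphodiesterase inhibition run as a scintillation proximity assay, with enzyme at a concentration in the linear range. Final substrate was 1 µM, below one-third of the enzyme K_M, so that IC50 approximates Ki. Values are means of n experiments with standard deviation.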

[5] = biological target: Muscarinic acetylcholine receptor M1 (Homo sapiens) (UniProt P11229); test: Percentage binding to muscarinic M1 at 10 uM
[6] = biological target: Mitogen-activated protein kinase 14 (Homo sapiens) (UniProt Q16539); test: Inhibition of SAPK2a at 10 uM
[7] = Apical cell permeability in parental MDCK cells
[8] = biological target: Ribosomal protein S6 kinase alpha-5 (Homo sapiens) (UniProt O75582); test: Inhibition of MSK1 at 10 uM
[9] = biological target: Glutamate receptor ionotropic kainate (Homo sapiens) (UniProt P39086+Q16478+Q16099+Q13002+Q13003); test: Percentage binding to kainate receptor at 10 uM; format: protein-complex assay
[10] = biological target: Adenosine receptor A2a (Homo sapiens) (UniProt P29274); test: Percentage binding to adenosine A2a receptor at 10 uM
[11] = biological target: Delta-type opioid receptor (Homo sapiens) (UniProt P41143); test: Percentage binding to opioid delta at 10 uM
[12] = biological target: RAC-alpha serine/threonine-protein kinase (Homo sapiens) (UniProt P31749); test: Inhibition of PKBalpha at 10 uM
[13] = biological target: Dual specificity tyrosine-phosphorylation-regulated kinase 1A (Homo sapiens) (UniProt Q13627); test: Inhibition of DYRK1A at 10 uM
[14] = biological target: Mitogen-activated protein kinase 11 (Homo sapiens) (UniProt Q15759); test: Inhibition of SAPK2b at 10 uM
[15] = Tmax in rat; format: ADME, organism-based; details: Sprague-Dawley, in vivo
[16] = Activity against GABA uptake at 10 uM
How it was run: (§2)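 Single-concentration screen within a panel of 54 receptors and ion channels, measuring binding or interaction at each target.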

[17] = biological target: Mitogen-activated protein kinase 8 (Homo sapiens) (UniProt P45983); test: Inhibition of JNK1a1 at 10 uM
[18] = biological target: Sodium-dependent dopamine transporter (Homo sapiens) (UniProt Q01959); test: Activity against dopamine uptake at 10 uM
[19] = biological target: Type-2 angiotensin II receptor (Homo sapiens) (UniProt P50052); test: Percentage binding to angiotensin II type 2 receptor at 10 uM
[20] = biological target: cGMP-specific 3',5'-cyclic phosphodiesterase (Homo sapiens, UniProt O76074); test: Inhibitory activity against PDE5 by scintillation proximity assay
How it was run: (§3)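 Scintillation proximity assay for phosphodiesterase inhibition. Enzyme is used at a concentration within the linear range, and its KM was measured. Final substrate concentration is 1 µM, below one-third of KM, so IC50 approximates Ki. Results are means of n experiments with standard deviation.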

[21] = biological target: Muscarinic acetylcholine receptor M2 (Homo sapiens) (UniProt P08172); test: Percentage binding to muscarinic M2 at 10 uM
[22] = biological target: Serine/threonine-protein kinase Sgk1 (Homo sapiens) (UniProt O00141); test: Inhibition of SGK at 10 uM
[23] = biological target: B2 bradykinin receptor (Homo sapiens) (UniProt P30411); test: Percentage binding to bradykinin B2 at 10 uM
[24] = Clearance in rat; format: ADME, organism-based; details: Sprague-Dawley, in vivo
How it was run: (§4)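 Sprague–Dawley rats were dosed intravenously at 1 mg/kg in EtOH:PEG 400:H2O (1:4:5) and orally at 30 mg/kg in 0.5% methylcellulose.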

[25] = biological target: D(1A) dopamine receptor (Homo sapiens) (UniProt P21728); test: Percentage binding to dopamine D1 at 10 uM
[26] = Basolateral Caco-2 cell membrane permeability; format: ADME, cell-based; details: human
[27] = biological target: Ribosomal protein S6 kinase (P70S6K) (Homo sapiens) (UniProt Q9UBS0+P23443); test: Inhibition of p70S6K at 10 uM; format: protein-complex assay
[28] = biological target: Mitogen-activated protein kinase 13 (Homo sapiens) (UniProt O15264); test: Inhibition of SAPK4 at 10 uM
[29] = biological target: Cyclin-dependent kinase 2 (Homo sapiens) (UniProt P24941); test: Inhibition of CDK2 at 10 uM
[30] = biological target: Protein kinase C alpha type (Homo sapiens) (UniProt P17252); test: Inhibition of PKCalpha at 10 uM
[31] = biological target: Muscarinic acetylcholine receptor M3 (Homo sapiens) (UniProt P20309); test: Percentage binding to muscarinic M3 at 10 uM
[32] = biological target: MAP kinase-activated protein kinase 2 (Homo sapiens) (UniProt P49137); test: Inhibition of MAPKAPK2 at 10 uM
[33] = biological target: cGMP-dependent 3',5'-cyclic phosphodiesterase (Homo sapiens, UniProt O00408); test: Inhibitory activity against PDE2 by scintillation proximity assay; how it was run: as §1
[34] = biological target: Dual 3',5'-cyclic-AMP and -GMP phosphodiesterase 11A (Homo sapiens, UniProt Q9HCR9); test: Inhibitory activity against PDE11 by scintillation proximity assay
How it was run: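 Phosphodiesterase inhibition run as a scintillation proximity assay, with enzyme at a concentration in the linear range. Values are means of n experiments with standard deviation.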

[35] = Cmax in rat; format: ADME, organism-based; details: Sprague-Dawley, in vivo; how it was run: as §4
[36] = biological target: High affinity cAMP-specific and IBMX-insensitive 3',5'-cyclic phosphodiesterase 8B (Homo sapiens, UniProt O95263); test: Inhibitory activity against PDE8B by scintillation proximity assay; how it was run: as §3
[37] = biological target: Voltage-dependent L-type calcium channel subunit alpha-1D (Homo sapiens) (UniProt Q01668); test: Percentage binding to dihydropyridine sensitive Ca2+ channel D at 10 uM; how it was run: as §2
[38] = biological target: Polyunsaturated fatty acid 5-lipoxygenase (Homo sapiens) (UniProt P09917); test: Inhibition of 5LOX at 10 uM
[39] = biological target: Glutamate [NMDA] receptor (Homo sapiens) (UniProt Q05586+Q12879+Q13224+O15399+O60391+Q14957+Q8TCU5); test: Percentage binding to NMDA at 10 uM; format: protein-complex assay
[40] = biological target: 5-hydroxytryptamine receptor 7 (Homo sapiens) (UniProt P34969); test: Percentage binding to serotonin 5HT7 at 10 uM
[41] = biological target: Histamine H1 receptor (Homo sapiens) (UniProt P35367); test: Percentage binding to histamine H1 at 10 uM
[42] = biological target: 3',5'-cyclic-AMP phosphodiesterase 4D (Homo sapiens, UniProt Q08499); test: Inhibitory activity against PDE4D by scintillation proximity assay; how it was run: as §3
[43] = biological target: Mu-type opioid receptor (Homo sapiens) (UniProt P35372); test: Percentage binding to opioid mu at 10 uM

Chain of Histamine H1 receptor (Homo sapiens) (P35367 whole entry): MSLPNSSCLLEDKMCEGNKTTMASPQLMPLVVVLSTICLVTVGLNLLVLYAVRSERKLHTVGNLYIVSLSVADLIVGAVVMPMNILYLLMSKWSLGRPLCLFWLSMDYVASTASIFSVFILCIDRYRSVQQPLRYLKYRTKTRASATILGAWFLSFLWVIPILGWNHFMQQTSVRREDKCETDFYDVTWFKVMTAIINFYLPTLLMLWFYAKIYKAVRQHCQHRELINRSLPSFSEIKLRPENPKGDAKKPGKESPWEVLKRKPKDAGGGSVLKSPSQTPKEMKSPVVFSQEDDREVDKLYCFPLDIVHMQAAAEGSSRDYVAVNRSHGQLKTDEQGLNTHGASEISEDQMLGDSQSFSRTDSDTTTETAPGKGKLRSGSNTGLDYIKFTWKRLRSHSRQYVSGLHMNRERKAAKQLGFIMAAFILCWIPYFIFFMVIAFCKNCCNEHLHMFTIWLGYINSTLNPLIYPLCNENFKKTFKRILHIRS
Chain of Muscarinic acetylcholine receptor M1 (Homo sapiens) (P11229 whole entry): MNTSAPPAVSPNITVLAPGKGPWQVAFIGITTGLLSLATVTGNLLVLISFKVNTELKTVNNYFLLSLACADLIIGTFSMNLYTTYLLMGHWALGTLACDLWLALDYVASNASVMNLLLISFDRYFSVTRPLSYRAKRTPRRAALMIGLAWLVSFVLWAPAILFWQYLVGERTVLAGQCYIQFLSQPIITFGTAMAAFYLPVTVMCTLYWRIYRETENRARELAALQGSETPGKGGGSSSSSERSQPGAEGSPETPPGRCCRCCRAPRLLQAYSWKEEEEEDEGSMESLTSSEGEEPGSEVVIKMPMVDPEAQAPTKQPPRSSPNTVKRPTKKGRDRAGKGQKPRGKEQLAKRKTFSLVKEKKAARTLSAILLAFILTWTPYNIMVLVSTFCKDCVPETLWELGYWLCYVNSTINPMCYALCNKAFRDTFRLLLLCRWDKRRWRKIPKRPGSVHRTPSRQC
Chain of Ribosomal protein S6 kinase alpha-5 (Homo sapiens) (O75582 whole entry, looked up): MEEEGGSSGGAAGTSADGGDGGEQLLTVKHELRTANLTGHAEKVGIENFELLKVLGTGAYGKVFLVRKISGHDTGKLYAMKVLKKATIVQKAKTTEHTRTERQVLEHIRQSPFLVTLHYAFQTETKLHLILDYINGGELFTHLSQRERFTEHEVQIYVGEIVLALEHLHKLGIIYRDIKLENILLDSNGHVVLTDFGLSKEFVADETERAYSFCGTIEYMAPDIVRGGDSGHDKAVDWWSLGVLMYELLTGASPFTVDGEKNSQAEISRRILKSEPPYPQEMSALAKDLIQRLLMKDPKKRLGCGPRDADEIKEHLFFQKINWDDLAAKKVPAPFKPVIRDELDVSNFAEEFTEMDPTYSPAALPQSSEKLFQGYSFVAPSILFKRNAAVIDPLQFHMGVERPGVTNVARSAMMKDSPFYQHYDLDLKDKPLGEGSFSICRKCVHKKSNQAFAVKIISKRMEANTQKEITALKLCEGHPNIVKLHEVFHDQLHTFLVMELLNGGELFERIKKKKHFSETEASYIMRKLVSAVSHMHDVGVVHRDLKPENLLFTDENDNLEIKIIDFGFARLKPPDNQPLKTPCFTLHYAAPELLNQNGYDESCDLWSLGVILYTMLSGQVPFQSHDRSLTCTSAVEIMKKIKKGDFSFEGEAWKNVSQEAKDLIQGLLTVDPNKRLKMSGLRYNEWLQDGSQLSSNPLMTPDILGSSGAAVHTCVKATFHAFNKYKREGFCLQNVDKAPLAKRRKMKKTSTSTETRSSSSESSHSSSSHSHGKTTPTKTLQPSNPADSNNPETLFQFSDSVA
Chain of B2 bradykinin receptor (Homo sapiens) (P30411 whole entry): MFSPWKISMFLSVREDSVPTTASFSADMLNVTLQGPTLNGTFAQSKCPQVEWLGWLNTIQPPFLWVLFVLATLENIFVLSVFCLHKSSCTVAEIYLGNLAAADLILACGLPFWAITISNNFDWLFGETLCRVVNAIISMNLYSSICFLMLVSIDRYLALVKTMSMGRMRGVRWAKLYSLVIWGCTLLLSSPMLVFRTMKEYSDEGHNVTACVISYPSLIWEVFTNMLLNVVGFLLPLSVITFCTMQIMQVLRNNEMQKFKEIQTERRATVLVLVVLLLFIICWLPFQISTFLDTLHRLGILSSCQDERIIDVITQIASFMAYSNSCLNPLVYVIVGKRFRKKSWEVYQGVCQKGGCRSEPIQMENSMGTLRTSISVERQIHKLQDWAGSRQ
Chain of Mitogen-activated protein kinase 8 (Homo sapiens) (P45983 whole entry): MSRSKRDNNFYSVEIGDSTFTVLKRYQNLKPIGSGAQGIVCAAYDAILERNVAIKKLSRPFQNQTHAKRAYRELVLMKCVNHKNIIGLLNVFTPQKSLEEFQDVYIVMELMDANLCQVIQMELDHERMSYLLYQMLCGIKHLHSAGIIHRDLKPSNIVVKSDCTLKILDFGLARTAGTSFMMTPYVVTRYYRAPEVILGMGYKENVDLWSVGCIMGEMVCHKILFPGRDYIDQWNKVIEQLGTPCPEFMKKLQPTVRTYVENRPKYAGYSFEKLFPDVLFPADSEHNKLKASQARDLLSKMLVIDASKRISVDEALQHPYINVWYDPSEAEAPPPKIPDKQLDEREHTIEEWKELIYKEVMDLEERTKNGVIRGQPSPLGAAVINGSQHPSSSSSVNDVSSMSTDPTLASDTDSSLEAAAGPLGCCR
Chain of Histamine H2 receptor (Homo sapiens) (P25021 whole entry): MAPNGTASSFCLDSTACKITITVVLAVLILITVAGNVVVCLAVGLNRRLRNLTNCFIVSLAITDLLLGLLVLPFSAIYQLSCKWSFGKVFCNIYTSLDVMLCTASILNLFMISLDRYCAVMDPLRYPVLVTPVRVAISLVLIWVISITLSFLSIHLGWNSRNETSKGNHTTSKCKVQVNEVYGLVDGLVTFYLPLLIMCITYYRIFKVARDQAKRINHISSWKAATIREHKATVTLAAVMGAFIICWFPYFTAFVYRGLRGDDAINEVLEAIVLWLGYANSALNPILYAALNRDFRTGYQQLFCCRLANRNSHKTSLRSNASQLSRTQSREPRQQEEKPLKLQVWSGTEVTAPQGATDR
Chain of cGMP-dependent 3',5'-cyclic phosphodiesterase (O00408 whole entry): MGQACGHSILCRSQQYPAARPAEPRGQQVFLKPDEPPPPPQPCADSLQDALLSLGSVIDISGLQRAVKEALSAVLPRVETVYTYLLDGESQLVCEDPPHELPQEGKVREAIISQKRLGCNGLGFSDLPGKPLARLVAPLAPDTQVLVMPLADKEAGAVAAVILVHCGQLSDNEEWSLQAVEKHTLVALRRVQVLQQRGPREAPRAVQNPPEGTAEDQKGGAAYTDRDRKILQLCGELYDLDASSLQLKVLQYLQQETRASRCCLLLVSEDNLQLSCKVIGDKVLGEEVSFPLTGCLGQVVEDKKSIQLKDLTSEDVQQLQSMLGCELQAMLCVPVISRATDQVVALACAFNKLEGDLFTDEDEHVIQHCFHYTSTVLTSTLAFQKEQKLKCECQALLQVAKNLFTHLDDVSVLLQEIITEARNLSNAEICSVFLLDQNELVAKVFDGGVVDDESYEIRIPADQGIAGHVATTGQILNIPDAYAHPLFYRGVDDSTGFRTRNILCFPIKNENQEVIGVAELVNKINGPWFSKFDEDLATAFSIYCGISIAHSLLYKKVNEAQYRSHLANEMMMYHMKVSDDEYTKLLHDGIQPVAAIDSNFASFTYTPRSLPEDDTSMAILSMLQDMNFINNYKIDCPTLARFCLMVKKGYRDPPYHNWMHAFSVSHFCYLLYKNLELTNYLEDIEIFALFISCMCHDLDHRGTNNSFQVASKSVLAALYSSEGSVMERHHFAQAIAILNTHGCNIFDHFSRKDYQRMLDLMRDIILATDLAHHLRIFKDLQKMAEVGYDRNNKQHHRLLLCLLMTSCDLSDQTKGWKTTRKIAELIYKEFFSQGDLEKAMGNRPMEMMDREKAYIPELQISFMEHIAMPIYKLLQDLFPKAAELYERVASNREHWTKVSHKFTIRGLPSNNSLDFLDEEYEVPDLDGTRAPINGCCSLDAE
Chain of Mitogen-activated protein kinase 14 (Homo sapiens) (Q16539 whole entry): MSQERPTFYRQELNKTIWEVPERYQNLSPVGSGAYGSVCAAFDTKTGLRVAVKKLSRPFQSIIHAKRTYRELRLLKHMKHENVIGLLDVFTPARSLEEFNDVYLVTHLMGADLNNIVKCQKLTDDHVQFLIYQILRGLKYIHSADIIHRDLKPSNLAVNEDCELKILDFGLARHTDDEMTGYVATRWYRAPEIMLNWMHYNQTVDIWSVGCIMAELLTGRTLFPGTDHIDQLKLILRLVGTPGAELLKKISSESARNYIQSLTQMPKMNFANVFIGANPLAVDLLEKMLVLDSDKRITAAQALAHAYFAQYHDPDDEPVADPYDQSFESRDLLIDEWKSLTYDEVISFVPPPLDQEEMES
Chain of D(1A) dopamine receptor (Homo sapiens) (P21728 whole entry): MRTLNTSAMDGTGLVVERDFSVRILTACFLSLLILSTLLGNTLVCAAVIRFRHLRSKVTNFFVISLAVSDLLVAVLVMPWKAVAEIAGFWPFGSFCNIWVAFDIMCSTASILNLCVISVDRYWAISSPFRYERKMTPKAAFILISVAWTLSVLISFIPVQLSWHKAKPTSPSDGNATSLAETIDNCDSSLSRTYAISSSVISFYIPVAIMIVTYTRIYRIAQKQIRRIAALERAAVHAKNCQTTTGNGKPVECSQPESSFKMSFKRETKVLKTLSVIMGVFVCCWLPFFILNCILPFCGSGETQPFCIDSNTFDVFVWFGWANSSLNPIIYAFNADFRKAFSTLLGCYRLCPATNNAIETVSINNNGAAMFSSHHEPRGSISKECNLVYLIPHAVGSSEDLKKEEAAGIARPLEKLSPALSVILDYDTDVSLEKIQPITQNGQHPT

- Activity [1]: 0%
- Activity [2]: 1%
- Activity [3]: 13%
- IC50 [4]: > 16 µM
- Activity [5]: 9%
- inhibition [6]: 0%
- Papp [7]: 3 ×10⁻⁶ cm/s
- inhibition [8]: 6%
- Activity [9]: 0%
- Activity [10]: 24%
- Activity [11]: 3%
- inhibition [12]: 14%
- inhibition [13]: 53%
- inhibition [14]: 5%
- Tmax [15]: 48 min
- Activity [16]: 8%
- inhibition [17]: 0%
- Activity [18]: 11%
- Activity [19]: 4%
- IC50 [20]: > 16 µM
- Activity [21]: 0%
- inhibition [22]: 0%
- Activity [23]: 5%
- clearance [24]: 8.8 mL/min/kg
- Activity [25]: 5%
- Papp [26]: 32 ×10⁻⁶ cm/s
- inhibition [27]: 23%
- inhibition [28]: 13%
- inhibition [29]: 2%
- inhibition [30]: 13%
- Activity [31]: 0%
- inhibition [32]: 8%
- IC50 [33]: 0.04 µM
- IC50 [34]: 11.6 µM
- Cmax [35]: 8300 ng/mL
- IC50 [36]: > 16 µM
- Activity [37]: 0%
- inhibition [38]: 35%
- Activity [39]: 7%
- Activity [40]: 0%
- Activity [41]: 7%
- IC50 [42]: > 16 µM
- Activity [43]: 3%
Structure (SMILES): CN1C(=O)C(C(=O)Nc2nncs2)c2cc3occc3cc21 (stereo not drawn)
